A short description of experiment [1]: Induction of cytochrome c release from mouse liver mitochondria. The format is functional. The method, boiled down:
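Mouse liver mitochondria were isolated by differential centrifugation in Tris-MOPS/EGTA/sucrose buffer pH 7.4 and diluted to 1mg/ml in KCl-based buffer. They were incubated 1 hour at 30 °C with increasing compound concentrations, with DMSO kept equal, then pelleted at 13,000g for 10 minutes. Cytochrome c release was assessed, and the concentration giving 50% release was reported.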

In experiment [2] the target is Apoptosis regulator Bcl-2 (Homo sapiens, UniProt P10415). The experiment is described as follows: Inhibition of Bak peptide binding to human recombinant Bcl2. The method, boiled down: (§1)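 Fluorescence polarization competition against 50 nM fluorescein-labelled Bak peptide, in PBS pH 7.0 with 1 mM DTT. Protein set for 60% peptide complex: Bcl-2 1000 nM, Bcl-XL 880nM, Bcl-w 1200 nM. Compounds added from 3-fold DMSO stock dilutions (10 mM down). Incubation 1 h at 23 °C, read in mP, peptide-only interference subtracted. Ki fitted from FP change versus competitor concentration.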

A further experiment deals with T1, Bcl-2-like protein 2 (Homo sapiens, UniProt Q92843).
T1 sequence (Q92843 whole entry): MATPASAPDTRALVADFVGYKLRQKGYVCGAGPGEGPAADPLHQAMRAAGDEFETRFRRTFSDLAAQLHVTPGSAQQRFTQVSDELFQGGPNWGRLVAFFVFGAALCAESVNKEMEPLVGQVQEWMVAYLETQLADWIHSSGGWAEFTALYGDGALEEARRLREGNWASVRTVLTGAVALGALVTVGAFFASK
The experiment is described as follows: Inhibition of Bak peptide binding to human recombinant Bcl-w. In short, it runs like this: as §1

Chain of Apoptosis regulator Bcl-2 (P10415 whole entry): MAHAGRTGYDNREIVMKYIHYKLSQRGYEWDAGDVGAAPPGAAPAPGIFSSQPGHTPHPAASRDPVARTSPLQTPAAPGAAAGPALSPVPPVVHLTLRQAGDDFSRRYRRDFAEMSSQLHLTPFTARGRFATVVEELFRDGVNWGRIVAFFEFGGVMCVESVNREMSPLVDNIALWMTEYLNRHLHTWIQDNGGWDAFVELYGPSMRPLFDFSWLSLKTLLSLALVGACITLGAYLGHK

For `O=C(O)[C@H](Cc1ccccc1)N1C(=O)/C(=C/c2ccc(Br)cc2)SC1=S`, the IC50 in experiment [1] came to 69.1 µM.

With `O=C(OCCOCCOCCOC(=O)[C@H](Cc1ccccc1)N1C(=O)/C(=C/c2ccc(Br)cc2)SC1=S)[C@H](Cc1ccccc1)N1C(=O)/C(=C/c2ccc(Br)cc2)SC1=S`, the Ki in experiment [2] came to 161 µM; on Bcl-2-like protein 2, 88.3 µM.

`CCOC(=O)[C@H](Cc1ccccc1)N1C(=O)/C(=C/c2ccc(Br)cc2)SC1=S`: the Ki turned out to be 260 µM in experiment [2] and 116 µM at Bcl-2-like protein 2.

Consider `O=C(O)[C@H](Cc1ccccc1)N1C(=O)/C(=C/c2ccc(OCCOCCOc3ccc(/C=C4\SC(=S)N([C@@H](Cc5ccccc5)C(=O)O)C4=O)cc3)cc2)SC1=S`, for which the Ki in experiment [2] was determined as 4.3 µM; on Bcl-2-like protein 2, 2.2 µM.

Take `O=C(OCCOC(=O)[C@H](Cc1ccccc1)N1C(=O)/C(=C/c2ccc(Br)cc2)SC1=S)[C@H](Cc1ccccc1)N1C(=O)/C(=C/c2ccc(Br)cc2)SC1=S`: the Ki in experiment [2] is 243 µM; on Bcl-2-like protein 2, 101 µM.

For the molecule `O=C(O)[C@H](Cc1ccccc1)N1C(=O)/C(=C/c2ccc(OCCOCCOCCOc3ccc(/C=C4\SC(=S)N([C@@H](Cc5ccccc5)C(=O)O)C4=O)cc3)cc2)SC1=S`, the inhibitory constant (Ki) in experiment [2] is 21.2 µM; on Bcl-2-like protein 2, 13.7 µM.

Turning to `O=C(OCCOCCOC(=O)[C@H](Cc1ccccc1)N1C(=O)/C(=C/c2ccc(Br)cc2)SC1=S)[C@H](Cc1ccccc1)N1C(=O)/C(=C/c2ccc(Br)cc2)SC1=S`, the results for the Ki (in experiment [2]; at Bcl-2-like protein 2) were greater than 1000 µM and 99 µM, respectively.

For the molecule `CCOC(=O)[C@H](Cc1ccccc1)N1C(=O)/C(=C/c2ccc(OCOc3ccc(/C=C4\SC(=S)N([C@@H](Cc5ccccc5)C(=O)OCC)C4=O)cc3)cc2)SC1=S`, the values for the Ki (in experiment [2]; at Bcl-2-like protein 2) were 226 µM and 39.2 µM, respectively.

As to `O=C(O)[C@H](Cc1ccccc1)N1C(=O)/C(=C/c2ccc(OCCOc3ccc(/C=C4\SC(=S)N([C@@H](Cc5ccccc5)C(=O)O)C4=O)cc3)cc2)SC1=S`, the Ki in experiment [2] came to 1.7 µM; at Bcl-2-like protein 2 it was 1.3 µM. This molecule also showed an IC50 in experiment [1] of 6.1 µM.

For the molecule `O=C(O)[C@H](Cc1ccccc1)N1C(=O)/C(=C/c2ccc(OCOc3ccc(/C=C4\SC(=S)N([C@@H](Cc5ccccc5)C(=O)O)C4=O)cc3)cc2)SC1=S`, the results for the Ki (in experiment [2]; on Bcl-2-like protein 2) were 4.3 µM and 2.3 µM, respectively.

Usually IC50 stands for the concentration that inhibits the measured activity by half. Read a low IC50 as higher potency. One may read the Ki as the equilibrium dissociation constant of an inhibitor or competing ligand from its target.

The record behind these values is ChEMBL document CHEMBL1142253, “Development of dimeric modulators for anti-apoptotic Bcl-2 proteins” (Bioorg Med Chem Lett, 2008).
